eIF4E 4G PPI = eIF4E/eIF4G interaction inhibition in translation initiation | AID 782 | TR-FRET eIF4E-eIF4GI(517-606) binding, 2 h | P63073+Q04637 | inhibition, % at 21.7 µM | 220,000 compounds, 0.37% hits;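 also: 0% = full FRET control wells and 100% = background wells lacking eIF4GI fragment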
RBBP9 inhibitor = inhibitors of human serine hydrolase RBBP9; 220,000 compounds, 0.2% hits; O75884; inhibition, % at 7.94 µM; recombinant RBBP9, FP-Rh probe fluorescence polarization;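 active = inhibition above the campaign mean of all tested compounds plus 3 SD, cut at about 14% in these data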;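 also: plate controls were DMSO wells with RBBP9 for no effect and wells lacking RBBP9 protein for full effect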
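Assay system: recombinant human RBBP9; Reagent: Serine-hydrolase probe FP-Rh, 375 nM pre-mixing; Doses: 7.94 µM single dose, 0.794% DMSO; Incubation: 30 min then 45 min, 25 °C; Detection: fluorescence polarization (mP), excitation 525 nm, emission 598 nm; Evaluation: percent inhibition from mP, scaled between DMSO and no-protein wells.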
NCF1 inh = inhibitors of human p47phox binding | p47phox/p22phox peptide binding, fluorescence polarization, 2 h | inhibition, % at 24.7 µM | 220,000 compounds, 0.53% hits | P14598;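 also: 0% = p47phox with labelled peptide and 100% = labelled peptide alone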
Target sequence (P14598 whole entry, looked up): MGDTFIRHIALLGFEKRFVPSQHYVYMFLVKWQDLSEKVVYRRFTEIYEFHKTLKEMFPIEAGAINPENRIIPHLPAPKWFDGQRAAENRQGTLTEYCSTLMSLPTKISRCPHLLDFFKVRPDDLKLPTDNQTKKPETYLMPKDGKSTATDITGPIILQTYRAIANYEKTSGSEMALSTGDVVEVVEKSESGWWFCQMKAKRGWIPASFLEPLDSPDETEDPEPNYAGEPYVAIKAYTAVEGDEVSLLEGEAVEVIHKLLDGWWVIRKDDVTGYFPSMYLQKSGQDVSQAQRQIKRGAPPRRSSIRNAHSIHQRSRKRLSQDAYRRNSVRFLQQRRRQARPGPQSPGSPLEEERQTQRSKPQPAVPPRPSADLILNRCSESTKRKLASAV
WT yeast gro inh = growth inhibition of WT yeast, mitochondrial fusion screen; mitochondrial fusion phenotypic screen, WT strain; inhibition, % at 10 µM; 190,000 compounds, 2.1% hits; AID 1362; in the data active = inhibition above about 58%; tested in S. cerevisiae
EBV gp42 inh = EBV gp42 inhibition. Fluorescence polarization binding assay, mP read-out. inhibition, % (tested at 21.74 µM). 220,000 compounds, 0.42% hits; in the data active = inhibition above about 50%
14-3-3 Bad PPI = disrupts binding of bovine 14-3-3 zeta to phospho-Bad peptide; TR-FRET 14-3-3zeta/Dy647-pBad peptide displacement, 1 h; inhibition, % at 21.7 µM; 220,000 compounds, 0.71% hits; AID 781;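 active = inhibition above about 70%, limit read from the data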;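 also: 0% = full 14-3-3 plus peptide FRET controls and 100% = background without 14-3-3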
Target sequence (P63103 whole entry, looked up): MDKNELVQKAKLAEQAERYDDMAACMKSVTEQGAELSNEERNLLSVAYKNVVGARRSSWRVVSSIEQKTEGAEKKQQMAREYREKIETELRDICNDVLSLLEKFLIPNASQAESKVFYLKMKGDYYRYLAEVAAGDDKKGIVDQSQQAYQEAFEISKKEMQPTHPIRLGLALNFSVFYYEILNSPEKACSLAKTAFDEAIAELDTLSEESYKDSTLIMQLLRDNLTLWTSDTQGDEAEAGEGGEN
The depositor's hits bear a star; . = not tested or not shown. Hits are enriched below; roughly 3.7% of the tested compounds scored in any of these assays.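 The calls were made as follows, unless noted: active = inhibition above about 30% (limit read from the data); inactive = the rest.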

SMILES	eIF4E 4G PPI	RBBP9 inhibitor	NCF1 inh	WT yeast gro inh	EBV gp42 inh	14-3-3 Bad PPI
Cc1ccc(N=C2NC(=O)/C(=C/c3cn(C)c4ccccc34)S2)cc1C	-7.4	-10.7	-198.0	45.1	82.0*	4.4
Cc1cccc(NC(=S)N(CCCN2CCCC2)Cc2cccn2Cc2ccc(Cl)cc2)c1	1.3	3.5	-1.1	77.6*	-10.0	-2.8
COc1ccc(N=Cc2c(O)n(-c3cccc(C)n3)c(=O)c3ccccc23)cc1	4.7	-4.9	-6.7	-12.0	-2.1	2.4
Nc1ccc2nn(-c3ccccc3)nc2c1	10.7	-3.6	1.0	62.9*	-14.4	-3.0
O=[N+]([O-])c1cc(CN2CCN(c3ccccc3)CC2)c(O)c2ncccc12	-5.0	-5.2	9.4	63.0	-3.2	-7.6
COc1cnc(-c2ccccn2)nc1Sc1ccc(F)cc1	1.4	-5.6	-0.9	67.8*	-4.8	-24.1
Clc1ccccc1Sc1ccc(-c2ccccn2)s1	-9.5	-2.6	-0.1	.	5.2	-9.8
CCCCn1c2ccccc2c2nnc(SCC(=O)NC3=NN=C(c4ccccc4)CS3)nc21	-6.3	-11.3	-26.2	59.6*	-28.4	5.6
CCCC(=O)NC(=S)Nc1ccccc1N1CCOCC1	-3.6	2.2	-6.8	0.4	-8.0	-2.3
COc1ccc(Nc2cc(C)nc3ccccc23)cc1	-0.1	0.1	-10.5	-7.9	-24.8	11.5
CC1CCCC(NC(=O)C2CCC(CNc3c(N4CCCC4)c(=O)c3=O)CC2)C1C (configuration not stated)	-11.7	-1.1	-7.8	.	-2.6	-3.6
Cc1ccccc1OCCn1cnc2c(N)ncnc21	5.1	4.8	40.9*	2.1	-0.7	46.7
CC(O)CNc1nc2sc3c(c2c(=O)n1CCc1ccccc1)CCCCC3 (configuration not stated)	3.1	-3.0	-40.4	74.5*	24.3	-4.2
CC(/C=N/NC(=O)c1cnccn1)=C\c1ccco1	5.3	-6.1	-14.7	.	-9.5	-1.4
O=C(Nc1nc2ccccc2s1)c1ccc(Cl)s1	0.0	1.8	3.1	20.5	-8.8	2.0
Fc1ccc(NC(=S)Nc2cccc3cnccc23)cc1	-2.7	-3.3	-6.4	49.7	-28.8	-12.2
Cc1nc(=O)c(-c2ccccc2)c(C)n1CCCCCC(=O)O	0.5	1.5	0.1	82.6*	16.7	2.6
CC1=NN(C(N)=S)C(=O)C1N=Nc1ccccc1C (configuration not stated)	-0.1	-8.5	-3.5	65.3*	-1.3	-7.4
O=C(O)c1ccc2c3c(cccc13)C(=O)N(c1ccccc1)C2=O	11.0	-3.3	-3.3	8.1	4.1	26.0
COc1cc(OC)c2c(c1)C(=O)c1cc(OC)cc(OC)c1C2=O	7.4	-0.6	-19.1	86.8*	-20.6	-8.8
CCc1cc(-c2n[nH]c(=S)n2Cc2ccccc2)cs1	-8.8	-2.1	-12.7	64.8*	12.8	-13.1
Fc1cccc(NCc2ccoc2)c1	6.7	-4.9	0.7	-9.6	-24.4	82.5*
CC(C)OC(=O)C(=O)NNc1ccccc1	0.0	-4.7	-4.0	72.2*	-7.1	-5.1
Cc1cc(C(=O)NN)c2cc(Br)ccc2n1	-0.8	-10.8	-12.2	10.8	-0.3	3.2
COc1ccc(CCN(C)C(=O)C2CCN(Cc3cccc(OC)c3OC)CC2)cc1OC	6.7	-4.9	0.0	0.2	-25.5	52.4
SMILES	eIF4E 4G PPI	RBBP9 inhibitor	NCF1 inh	WT yeast gro inh	EBV gp42 inh	14-3-3 Bad PPI
O=c1c(/C=N/Nc2ccccc2)c(Sc2nnnn2-c2ccccc2)nc2ccccn12	-5.0	-4.4	-22.5	17.9	152.4*	10.7
CC(C)CCn1c(O)c(N=Nc2ccccn2)c2ccccc21	2.4	-14.0	-6.7	67.9*	4.2	13.2
Cc1ccccc1NS(=O)(=O)c1cc(C(=O)N2CCc3ccccc3C2)ccc1C	1.5	-1.1	3.8	80.9*	-12.0	10.8
Cc1cccc(NC(=O)C2C(c3ccccc3)C2(Cl)Cl)c1 (configuration not stated)	1.0	-5.2	-9.2	63.6*	0.6	-10.8
Cc1[nH]c2c(ccc3ccccc32)c1C1C(CCN)C1(C)C (configuration not stated)	-6.0	-0.6	60.3*	35.3	-5.1	12.4
CC(=O)NC(=S)Nc1ccccc1N1CCCCC1	-3.4	-0.7	1.9	16.9	0.9	-12.0
Cc1ccccc1OCCCSc1nc2ccccc2[nH]1	1.4	-10.1	-6.1	61.9*	18.3	3.1
COc1ccc(NC(=O)c2cc(OC)c(OC)c(OC)c2)cc1S(=O)(=O)N1CCCCC1	3.7	-9.0	-6.2	-14.7	2.9	-10.8
Cc1ccccc1COC(=O)c1nn(-c2ccccc2)nc1N	4.2	-10.3	4.4	61.6*	6.4	24.2
CS(=O)(=O)c1cc([N+](=O)[O-])c(Sc2nc3ccccc3[nH]2)c([N+](=O)[O-])c1	-6.1	4.7	1.5	3.9	10.9	87.1*
COC(=O)/C(=C1/Oc2cc(C)oc(=O)c2S1)C(F)(F)F	-6.8	-3.3	-6.1	27.3	-17.4	-7.3
C/C(=N/NC(=S)Nc1cccc(C)c1)c1cccc([N+](=O)[O-])c1	-1.1	-3.0	-2.6	55.5	-9.4	-24.4
CCc1ccc(C(=O)NNC(=O)OC)cc1	71.9*	6.0	4.7	-1.3	-7.7	-13.7
COc1ccc(Nc2nnc(SCC(=O)/C=C3/N(C)c4ccccc4C3(C)C)s2)cc1	-3.6	-2.6	-210.2	31.4	-9.2	12.7
CS(=O)(=O)N(CC(=O)NC1CCCCC1)Cc1ccc(F)cc1	3.5	6.8	-9.3	11.2	-3.4	2.0
CN=c1scc(-c2ccccc2Br)n1/N=C/c1ccc[nH]1	7.2	-10.4	-10.1	72.6*	12.2	-0.4
CC1=NN(C(N)=S)C(=O)C1N=Nc1c(C)cc(C)cc1C (configuration not stated)	3.6	-8.6	7.7	60.6*	-16.1	8.8
O=C1CC2c3ccccc3C1C1C(=O)N(CCO)C(=O)C21 (configuration not stated)	2.2	-4.7	-2.5	-22.4	-9.0	-12.6
CSc1ccc(/C=C(/NC(=O)c2ccc(C)cc2)C(=O)Nc2cccc(F)c2)cc1	2.6	2.6	67.3*	1.2	-47.5	3.2
S=C1NCN(C2CCCCC2)CN1CCc1ccccc1	-1.4	-0.4	13.3	.	7.4	-0.1
CCOc1cc(/C=C2/SC(=S)NC2=O)ccc1OC(=O)c1ccco1	3.7	-5.1	-21.7	79.3*	-3.9	1.9
COc1ccc(OCC(O)CNC(=O)Nc2ccc(C(C)(C)C)cc2)cc1 (configuration not stated)	0.4	-4.5	-6.9	.	-8.8	-0.9
